Experimental data taken from ChEMBL document CHEMBL4811218, “Discovery and optimization of withangulatin A derivatives as novel glutaminase 1 inhibitors for the treatment of triple-negative breast cancer” (Eur J Med Chem, 2021).

How the values were obtained:
[1] = tested on: MDA-MB-231; test: Antiproliferative activity against human MDA-MB-231 cells after 24 hrs by MTT assay; assay type: functional, cell-based; details: MDA-MB-231, 24 h
[2] = tested on: MDA-MB-231; test: Antiproliferative activity against human MDA-MB-231 cells after 24 hrs by MTT assay relative to control; assay type: functional
Outline: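 MDA-MB-231 cells kept in DMEM with 10% FBS at 37°C, 5% CO2. Seeded at 5×10^3 cells/well and left 24 h, then exposed to compounds at 0.078-10 µM for 24 h. 0.1% DMSO served as the vehicle control. MTT added for 4 h, formazan dissolved in DMSO, absorbance read at 570 nm. IC50 derived. Each run in triplicate, repeated at least three times.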

[3] = target: T1, Glutaminase kidney isoform, mitochondrial (Homo sapiens) (UniProt O94925); test: Inhibition of human GLS1 at 10 uM relative to control
T1 sequence (whole entry): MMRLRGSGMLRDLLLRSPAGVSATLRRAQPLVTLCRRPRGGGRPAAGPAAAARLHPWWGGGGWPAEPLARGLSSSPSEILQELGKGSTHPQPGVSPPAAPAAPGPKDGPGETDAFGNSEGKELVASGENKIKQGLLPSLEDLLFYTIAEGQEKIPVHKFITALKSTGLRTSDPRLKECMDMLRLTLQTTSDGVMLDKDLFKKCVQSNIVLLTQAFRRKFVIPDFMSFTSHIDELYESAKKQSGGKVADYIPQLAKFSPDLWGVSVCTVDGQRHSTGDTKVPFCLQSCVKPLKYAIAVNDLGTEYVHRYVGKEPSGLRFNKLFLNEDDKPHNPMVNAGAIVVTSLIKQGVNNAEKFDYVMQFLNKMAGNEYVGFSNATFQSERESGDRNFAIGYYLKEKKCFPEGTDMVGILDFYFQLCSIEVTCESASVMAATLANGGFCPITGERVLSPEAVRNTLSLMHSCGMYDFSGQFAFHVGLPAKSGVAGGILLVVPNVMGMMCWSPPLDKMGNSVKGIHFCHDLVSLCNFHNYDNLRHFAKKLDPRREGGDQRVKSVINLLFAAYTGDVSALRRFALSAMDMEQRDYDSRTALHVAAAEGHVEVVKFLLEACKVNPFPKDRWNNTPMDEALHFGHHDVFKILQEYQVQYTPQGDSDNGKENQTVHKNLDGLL
Outline: (§1)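 Human GLS1 hydrolase activity measured with a commercial GLS1 inhibitor screening kit, following the manufacturer's protocol. Single-point screening was run at 10 μM.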

[4] = target: T2, Glutaminase kidney isoform, mitochondrial (Homo sapiens, UniProt O94925); test: Inhibition of human GLS1; outline: as §1
T2 sequence (O94925 whole entry): T1 sequence (whole entry)

Compound	IC50 [1] [nM]	inhibition [3] [%]	IC50 [4] [nM]	inhibition (INH) [2] [%]
CC(=O)O[C@H]1C=C([C@H](C)[C@H]2CC(C)=C(C)C(=O)O2)[C@@]2(C)CC[C@H]3[C@@H](C[C@H]4O[C@]45[C@@H](OC(=O)/C=C/C(=O)Nc4nc6ccccc6s4)C=CC(=O)[C@]35C)[C@@]12O	> 50000	< 50		0
CC(=O)O[C@H]1C=C([C@H](C)[C@H]2CC(C)=C(C)C(=O)O2)[C@@]2(C)CC[C@H]3[C@@H](C[C@H]4O[C@]45[C@@H](OC(=O)/C=C/C(=O)Nc4ccc(N6CCOCC6)c(F)c4)C=CC(=O)[C@]35C)[C@@]12O	1380	52.4		90.8
CC(=O)O[C@H]1C=C([C@H](C)[C@H]2CC(C)=C(C)C(=O)O2)[C@@]2(C)CC[C@H]3[C@@H](C[C@H]4O[C@]45[C@@H](OC(=O)/C=C/C(=O)O)C=CC(=O)[C@]35C)[C@@]12O	> 50000	< 50		
COc1ccc(NC(=O)CCC(=O)O[C@H]2C(Nc3ccc(OC)cc3)CC(=O)[C@]3(C)[C@H]4CC[C@]5(C)C([C@H](C)[C@H]6CC(C)=C(C)C(=O)O6)=C[C@H](OC(C)=O)[C@]5(O)[C@@H]4C[C@H]4O[C@@]423)cc1 (stereo partly specified)	> 50000	< 50		0
COc1ccc(NC(=O)CCCC(=O)O[C@H]2C(Nc3ccc(OC)cc3)CC(=O)[C@]3(C)[C@H]4CC[C@]5(C)C([C@H](C)[C@H]6CC(C)=C(C)C(=O)O6)=C[C@H](OC(C)=O)[C@]5(O)[C@@H]4C[C@H]4O[C@@]423)cc1 (stereo partly specified)	> 50000	< 50		0
CC(=O)O[C@H]1C=C([C@H](C)[C@H]2CC(C)=C(C)C(=O)O2)[C@@]2(C)CC[C@H]3[C@@H](C[C@H]4O[C@]45[C@@H](OC(=O)CCCC(=O)Nc4nc6ccccc6s4)C=CC(=O)[C@]35C)[C@@]12O	670	< 50		94.1
CC(=O)O[C@H]1C=C([C@H](C)[C@H]2CC(C)=C(C)C(=O)O2)[C@@]2(C)CC[C@H]3[C@@H](C[C@H]4O[C@]45[C@@H](OC(=O)/C=C/C(=O)Nc4nccs4)C=CC(=O)[C@]35C)[C@@]12O	1830	< 50		88.4
CC(=O)O[C@H]1C=C([C@H](C)[C@H]2CC(C)=C(C)C(=O)O2)[C@@]2(C)CC[C@H]3[C@@H](C[C@H]4O[C@]45[C@@H](OC(=O)CCCC(=O)Nc4nncs4)C=CC(=O)[C@]35C)[C@@]12O	2170	< 50		71.6
CC(=O)O[C@H]1C=C([C@H](C)[C@H]2CC(C)=C(C)C(=O)O2)[C@@]2(C)CC[C@H]3[C@@H](C[C@H]4O[C@]45[C@@H](OC(=O)CCCC(=O)Nc4nccs4)C=CC(=O)[C@]35C)[C@@]12O	1000	< 50		84.8
CC(=O)O[C@H]1C=C([C@H](C)[C@H]2CC(C)=C(C)C(=O)O2)[C@@]2(C)CC[C@H]3[C@@H](C[C@H]4O[C@]45[C@@H](OC(=O)/C=C/C(=O)Nc4ccc(N(C)C)cc4)C=CC(=O)[C@]35C)[C@@]12O	1560	< 50		72.1
O=C(Cc1ccccc1)Nc1nnc(CCSCCc2nnc(NC(=O)Cc3ccccc3)s2)s1	9080			68.5
COc1ccc(NC(=O)/C=C/C(=O)O[C@H]2C(Nc3ccc(OC)cc3)CC(=O)[C@]3(C)[C@H]4CC[C@]5(C)C([C@H](C)[C@H]6CC(C)=C(C)C(=O)O6)=C[C@H](OC(C)=O)[C@]5(O)[C@@H]4C[C@H]4O[C@@]423)cc1 (stereo partly specified)	> 50000	< 50		0
COc1ccc(NC(=O)/C=C/C(=O)O[C@H]2C=CC(=O)[C@]3(C)[C@H]4CC[C@]5(C)C([C@H](C)[C@H]6CC(C)=C(C)C(=O)O6)=C[C@H](OC(C)=O)[C@]5(O)[C@@H]4C[C@H]4O[C@]243)cc1	790	51.6		94.1
CC(=O)O[C@H]1C=C([C@H](C)[C@H]2CC(C)=C(C)C(=O)O2)[C@@]2(C)CC[C@H]3[C@@H](C[C@H]4O[C@]45[C@@H](OC(=O)CCCC(=O)O)C=CC(=O)[C@]35C)[C@@]12O	> 50000	< 50		
CC(=O)O[C@H]1C=C([C@H](C)[C@H]2CC(C)=C(C)C(=O)O2)[C@@]2(C)CC[C@H]3[C@@H](C[C@H]4O[C@]45[C@@H](O)C=CC(=O)[C@]35C)[C@@]12O	6340	41.4	18200	74.7
CC(=O)O[C@H]1C=C([C@H](C)[C@H]2CC(C)=C(C)C(=O)O2)[C@@]2(C)CC[C@H]3[C@@H](C[C@H]4O[C@]45[C@@H](OC(=O)CCCC(=O)Nc4ccc(N6CCOCC6)c(F)c4)C(Nc4ccc(N6CCOCC6)c(F)c4)CC(=O)[C@]35C)[C@@]12O (stereo partly specified)	> 50000	< 50		0

Second part, led by results:

IC50 [1] [nM]	inhibition [3] [%]	IC50 [4] [nM]	Compound	inhibition (INH) [2] [%]
3500	< 50		CC(=O)O[C@H]1C=C([C@H](C)[C@H]2CC(C)=C(C)C(=O)O2)[C@@]2(C)CC[C@H]3[C@@H](C[C@H]4O[C@]45[C@@H](OC(=O)CCC(=O)Nc4nc6ccccc6s4)C=CC(=O)[C@]35C)[C@@]12O	79.5
1020	< 50		COc1ccc(NC(=O)CCC(=O)O[C@H]2C=CC(=O)[C@]3(C)[C@H]4CC[C@]5(C)C([C@H](C)[C@H]6CC(C)=C(C)C(=O)O6)=C[C@H](OC(C)=O)[C@]5(O)[C@@H]4C[C@H]4O[C@]243)cc1	82.9
2060	< 50		CC(=O)O[C@H]1C=C([C@H](C)[C@H]2CC(C)=C(C)C(=O)O2)[C@@]2(C)CC[C@H]3[C@@H](C[C@H]4O[C@]45[C@@H](OC(=O)CCC(=O)Nc4nccs4)C=CC(=O)[C@]35C)[C@@]12O	79.6
490	< 50		CC(=O)O[C@H]1C=C([C@H](C)[C@H]2CC(C)=C(C)C(=O)O2)[C@@]2(C)CC[C@H]3[C@@H](C[C@H]4O[C@]45[C@@H](OC(=O)CCCC(=O)Nc4ccc(F)cc4)C=CC(=O)[C@]35C)[C@@]12O	95.4
> 50000	< 50		CC(=O)O[C@H]1C=C([C@H](C)[C@H]2CC(C)=C(C)C(=O)O2)[C@@]2(C)CC[C@H]3[C@@H](C[C@H]4O[C@]45[C@@H](OC(=O)CCC(=O)O)C=CC(=O)[C@]35C)[C@@]12O	
1320	< 50		CC(=O)O[C@H]1C=C([C@H](C)[C@H]2CC(C)=C(C)C(=O)O2)[C@@]2(C)CC[C@H]3[C@@H](C[C@H]4O[C@]45[C@@H](OC(=O)/C=C/C(=O)Nc4ccc(F)cc4)C=CC(=O)[C@]35C)[C@@]12O	88.9
440	56.3		COc1ccc(NC(=O)CCCC(=O)O[C@H]2C=CC(=O)[C@]3(C)[C@H]4CC[C@]5(C)C([C@H](C)[C@H]6CC(C)=C(C)C(=O)O6)=C[C@H](OC(C)=O)[C@]5(O)[C@@H]4C[C@H]4O[C@]243)cc1	92.9
1660	53.5		CC(=O)O[C@H]1C=C([C@H](C)[C@H]2CC(C)=C(C)C(=O)O2)[C@@]2(C)CC[C@H]3[C@@H](C[C@H]4O[C@]45[C@@H](OC(=O)CCC(=O)Nc4ccc(N6CCOCC6)c(F)c4)C=CC(=O)[C@]35C)[C@@]12O	80.9
1070	51.8		CC(=O)O[C@H]1C=C([C@H](C)[C@H]2CC(C)=C(C)C(=O)O2)[C@@]2(C)CC[C@H]3[C@@H](C[C@H]4O[C@]45[C@@H](OC(=O)CCCC(=O)Nc4ccc(N(C)C)cc4)C=CC(=O)[C@]35C)[C@@]12O	92.6
1620	< 50		CC(=O)O[C@H]1C=C([C@H](C)[C@H]2CC(C)=C(C)C(=O)O2)[C@@]2(C)CC[C@H]3[C@@H](C[C@H]4O[C@]45[C@@H](OC(=O)CCC(=O)Nc4ccc(N(C)C)cc4)C=CC(=O)[C@]35C)[C@@]12O	83.3
8070	< 50		CC(=O)O[C@H]1C=C([C@H](C)[C@H]2CC(C)=C(C)C(=O)O2)[C@@]2(C)CC[C@H]3[C@@H](C[C@H]4O[C@]45[C@@H](OC(=O)CCC(=O)Nc4nncs4)C=CC(=O)[C@]35C)[C@@]12O	77.5
1870	< 50		CC(=O)O[C@H]1C=C([C@H](C)[C@H]2CC(C)=C(C)C(=O)O2)[C@@]2(C)CC[C@H]3[C@@H](C[C@H]4O[C@]45[C@@H](OC(=O)CCC(=O)Nc4ccc(F)cc4)C=CC(=O)[C@]35C)[C@@]12O	80.4
